From ChEMBL document CHEMBL1143876, “Synthesis, analgesic, anti-inflammatory, and antimicrobial activity of some novel pyrimido[4,5-b]quinolin-4-ones” (2008)

Columns and labels:
Pseudomonas aeruginosa [1] = assay: Antimicrobial activity against Pseudomonas aeruginosa at 50 ug/disk after 24 to 28 hrs; type: functional; conditions: read-out: IZ
How it was run: (§1)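 Agar disk diffusion: 5 mm paper disks loaded with 50 µg/disk in DMSO. Inhibition zones read after 24–28 h at 37 °C for bacteria, or 5 days at 28 °C for clinical Candida isolates grown on Sabouraud dextrose agar. Zone graded 6–10 mm slight, 11–15 mm moderate, >15 mm high. Reference disks: nalidixic acid 30 µg, nystatin 100 U.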

Pseudomonas aeruginosa [2] = assay: Antimicrobial activity against Pseudomonas aeruginosa; type: functional
How it was run: (§2)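 MIC found by disk diffusion using disks carrying varying amounts of compound per disk, in DMSO. Incubated 24–28 h at 37 °C for bacteria and 5 days at 28 °C for Candida. MIC given in µg/disk.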

Mus musculus [3] = assay: Analgesic activity in Swiss albino mouse assessed as reaction time at 15 mg/kg, po after 90 mins by hot plate test; type: functional
How it was run: (§3)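 Mice of both sexes, 25–30 g, on a hot plate at 53 ± 0.5 °C; reaction time taken to hind-paw lick or jump, 60 s cut-off. Baseline read before dosing. Oral dosing in 10% v/v Tween 80 in water: test agents 15 mg/kg, acetylsalicylic acid 100 mg/kg. Re-read at 15, 30, 60 and 90 min; means ± SE.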

Escherichia coli [4] = assay: Antimicrobial activity against Escherichia coli; type: functional; how it was run: as §2
Mus musculus [5] = assay: Analgesic activity in Swiss albino mouse assessed as reaction time at 15 mg/kg, po after 60 mins by hot plate test; type: functional; how it was run: as §3
Rattus norvegicus [6] = assay: Antiinflammatory activity against carrageenan-induced paw edema in Sprague-Dawley rat at 15 mg/kg, po relative to indomethacin after 2 hrs; type: functional
How it was run: (§4)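 Adult male rats, 150–180 g, six per group. Oral dose 1 h before 0.1 ml 1% carrageenin sc into the left hind footpad: test agents 15 mg/kg as suspension, indomethacin 10 mg/kg; vehicle 10% Tween 80. Paw volume by plethysmometer before injection, then hourly for 4 h. Edema % = (Vt−Vc)/Vc; inhibition % = (Ec−Et)/Ec. Potency taken relative to indomethacin. Means ± SE.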

Klebsiella pneumoniae [7] = assay: Antimicrobial activity against Klebsiella pneumoniae; type: functional; how it was run: as §2
Rattus norvegicus [8] = assay: Antiinflammatory activity against carrageenan-induced paw edema in Sprague-Dawley rat at 15 mg/kg, po relative to indomethacin after 1 hr; type: functional; how it was run: as §4
Staphylococcus aureus [9] = assay: Antimicrobial activity against Staphylococcus aureus at 50 ug/disk after 24 to 28 hrs; type: functional; conditions: read-out: IZ; how it was run: as §1
Rattus norvegicus [10] = assay: Antiinflammatory activity against carrageenan-induced paw edema in Sprague-Dawley rat at 15 mg/kg, po relative to indomethacin after 3 hrs; type: functional; how it was run: as §4
Rattus norvegicus [11] = assay: Antiinflammatory activity against carrageenan-induced paw edema in Sprague-Dawley rat at 15 mg/kg, po after 1 hr; type: functional; how it was run: as §4
Staphylococcus aureus [12] = assay: Antimicrobial activity against Staphylococcus aureus; type: functional; how it was run: as §2
Rattus norvegicus [13] = assay: Antiinflammatory activity against carrageenan-induced paw edema in Sprague-Dawley rat at 15 mg/kg, po after 4 hrs; type: functional; how it was run: as §4
Rattus norvegicus [14] = assay: Antiinflammatory activity against carrageenan-induced paw edema in Sprague-Dawley rat at 15 mg/kg, po relative to indomethacin after 4 hrs; type: functional; how it was run: as §4
Mus musculus [15] = assay: Analgesic activity in Swiss albino mouse assessed as reaction time at 15 mg/kg, po after 30 mins by hot plate test; type: functional; how it was run: as §3
Escherichia coli [16] = assay: Antimicrobial activity against Escherichia coli at 50 ug/disk after 24 to 28 hrs; type: functional; conditions: read-out: IZ; how it was run: as §1
Mus musculus [17] = assay: Analgesic activity against acetic acid-induced abdominal constriction in Swiss albino mouse at 15 mg/kg, po after 20 mins by writhing test relative to acetylsalicylic acid; type: functional, Abdomen
How it was run: (§5)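 Mice of both sexes, 25–30 g, dosed orally in 10% v/v Tween 80 in water. Test agents were given at 15 mg/kg and acetylsalicylic acid at 100 mg/kg. 30 min later, 0.7% acetic acid (10 ml/kg) ip. Writhes counted over 20 min; six per group. % protection = (control mean − treated mean)/control mean ×100; means ± SE.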

Rattus norvegicus [18] = assay: Antiinflammatory activity against carrageenan-induced paw edema in Sprague-Dawley rat at 15 mg/kg, po after 2 hrs; type: functional; how it was run: as §4
Rattus norvegicus [19] = assay: Antiinflammatory activity against carrageenan-induced paw edema in Sprague-Dawley rat at 15 mg/kg, po after 3 hrs; type: functional; how it was run: as §4
Klebsiella pneumoniae [20] = assay: Antimicrobial activity against Klebsiella pneumoniae at 50 ug/disk after 24 to 28 hrs; type: functional; conditions: read-out: IZ; how it was run: as §1
Mus musculus [21] = assay: Analgesic activity against acetic acid-induced abdominal constriction in Swiss albino mouse at 15 mg/kg, po after 20 mins by writhing test; type: functional, Abdomen; how it was run: as §5
Nakaseomyces glabratus = assay: Antimicrobial activity against Candida glabrata at 50 ug/disk after 5 days; type: functional; conditions: for zone of inhibition at 50 µg/disc: 120 h, read-out: IZ; how it was run: as §1
Candida albicans [22] = assay: Antimicrobial activity against Candida albicans at 50 ug/disk after 5 days; type: functional; conditions: 120 h, read-out: IZ; how it was run: as §1
Candida albicans [23] = assay: Antimicrobial activity against Candida albicans; type: functional; how it was run: as §2

| Molecule | zone of inhibition at 50 µg/disc (Pseudomonas aeruginosa [1]) | MIC (Pseudomonas aeruginosa [2]) | Time (Mus musculus [3]) | MIC (Escherichia coli [4]) | Time (Mus musculus [5]) | MIC (Klebsiella pneumoniae [7]) | zone of inhibition at 50 µg/disc (Staphylococcus aureus [9]) | MIC (Staphylococcus aureus [12]) | Time (Mus musculus [15]) | zone of inhibition at 50 µg/disc (Escherichia coli [16]) | Activity (Mus musculus [17]) | zone of inhibition at 50 µg/disc (Klebsiella pneumoniae [20]) | Activity (Mus musculus [21]) | further results |
| --- | --- | --- | --- | --- | --- | --- | --- | --- | --- | --- | --- | --- | --- | --- |
| Nc1n[nH]c2nc3nc4c(c(-c5ccccc5)c3c(=O)n12)CCCC4 | 22 mm | 30 µg | 7.62 s | 30 µg | 6.74 s | 30 µg | 21 mm | 30 µg | 5.14 s | 20 mm | 110.44% | 22 mm | 57.1% | inhibition in vivo at 15 mg/kg (Rattus norvegicus [6]): 2.1%; inhibition in vivo at 15 mg/kg (Rattus norvegicus [8]): 17.7%; inhibition in vivo at 15 mg/kg (Rattus norvegicus [10]): 6.6%; inhibition in vivo at 15 mg/kg (Rattus norvegicus [11]): 10.1%; inhibition in vivo at 15 mg/kg (Rattus norvegicus [13]): 9.5%; inhibition in vivo at 15 mg/kg (Rattus norvegicus [14]): 20.5%; inhibition in vivo at 15 mg/kg (Rattus norvegicus [18]): 1.2%; inhibition in vivo at 15 mg/kg (Rattus norvegicus [19]): 2.8% |
| O=c1c2c(-c3ccccc3)c3c(nc2nc2[nH]nnn12)CCCC3 | 22 mm | 30 µg | 10.08 s | 30 µg | 10.78 s | 30 µg | 17 mm | 30 µg | 9.16 s | 18 mm | 27.07% | 16 mm | 14% |  |
| Cc1cc(C)n(-c2nc3nc4c(c(-c5ccccc5)c3c(=O)[nH]2)CCCC4)n1 | 22 mm | 30 µg | 11.5 s | 30 µg | 10.15 s | 30 µg | 21 mm | 30 µg | 8.93 s | 19 mm | 114.51% | 20 mm | 59.2% | zone of inhibition at 50 µg/disc (Nakaseomyces glabratus): 9 mm; inhibition in vivo at 15 mg/kg (Rattus norvegicus [6]): 1.5%; inhibition in vivo at 15 mg/kg (Rattus norvegicus [8]): 14.5%; inhibition in vivo at 15 mg/kg (Rattus norvegicus [10]): 0.1%; inhibition in vivo at 15 mg/kg (Rattus norvegicus [11]): 10.5%; inhibition in vivo at 15 mg/kg (Rattus norvegicus [13]): 0.8%; zone of inhibition at 50 µg/disc (Candida albicans [22]): 9 mm; inhibition in vivo at 15 mg/kg (Rattus norvegicus [14]): 1.7%; inhibition in vivo at 15 mg/kg (Rattus norvegicus [18]): 0.9%; inhibition in vivo at 15 mg/kg (Rattus norvegicus [19]): 0.1% |
| CCn1cc(C(=O)O)c(=O)c2ccc(C)nc21 [NALIDIXIC ACID] | 25 mm |  |  |  |  |  | 25 mm |  |  | 24 mm |  | 25 mm |  |  |
| NYSTATIN |  |  |  |  |  |  |  |  |  |  |  |  |  | inhibition zone (IZ) (Nakaseomyces glabratus): 19 mm |
| O=c1[nH]c(N/N=C\c2ccccc2)nc2nc3c(c(-c4ccccc4)c12)CCCC3 | 14 mm |  | 12.68 s |  | 12.52 s |  | 16 mm |  | 10.08 s | 15 mm | 67.51% | 18 mm | 34.9% | zone of inhibition at 50 µg/disc (Nakaseomyces glabratus): 7 mm; zone of inhibition at 50 µg/disc (Candida albicans [22]): 7 mm |
| O=c1[nH]c(=S)[nH]c2nc3c(c(-c4ccc(Cl)cc4)c12)CCCC3 | 14 mm |  |  |  |  |  | 13 mm |  |  | 13 mm |  | 14 mm |  |  |
| NNc1nc2nc3c(c(-c4ccccc4)c2c(=O)[nH]1)CCCC3 | 15 mm |  | 12 s |  | 10.61 s |  | 11 mm |  | 7.54 s | 13 mm | 102.32% | 13 mm | 52.9% | inhibition in vivo at 15 mg/kg (Rattus norvegicus [6]): 35.7%; inhibition in vivo at 15 mg/kg (Rattus norvegicus [8]): 53.5%; inhibition in vivo at 15 mg/kg (Rattus norvegicus [10]): 51.1%; inhibition in vivo at 15 mg/kg (Rattus norvegicus [11]): 30.5%; inhibition in vivo at 15 mg/kg (Rattus norvegicus [13]): 18.6%; inhibition in vivo at 15 mg/kg (Rattus norvegicus [14]): 40.1%; inhibition in vivo at 15 mg/kg (Rattus norvegicus [18]): 20.8%; inhibition in vivo at 15 mg/kg (Rattus norvegicus [19]): 21.8% |
| O=c1c2c(-c3ccccc3)c3c(nc2nc2n(-c4ccccc4)nc(-c4ccccc4)n12)CCCC3 |  |  | 11.88 s |  | 11.62 s |  |  |  | 9.84 s |  | 8.89% |  | 4.6% |  |
| Nn1c(-c2ccccc2)cn2c(=O)c3c(-c4ccccc4)c4c(nc3nc12)CCCC4 | 23 mm | 20 µg | 10.67 s | 20 µg | 11.41 s | 20 µg | 19 mm | 20 µg | 9.42 s | 21 mm | 71.76% | 22 mm | 37.1% |  |
| Cc1n[nH]c2nc3nc4c(c(-c5ccccc5)c3c(=O)n12)CCCC4 | 21 mm | 20 µg | 10.4 s | 20 µg | 8.8 s | 20 µg | 21 mm | 20 µg | 8.68 s | 20 mm | 11.2% | 20 mm | 5.8% | zone of inhibition at 50 µg/disc (Nakaseomyces glabratus): 13 mm; zone of inhibition at 50 µg/disc (Candida albicans [22]): 18 mm; MIC (Candida albicans [23]): 50 µg |
| O=c1[nH]c(=S)[nH]c2nc3c(c(-c4ccccc4)c12)CCCC3 | 15 mm |  | 11.12 s |  | 10.98 s |  | 13 mm |  | 8.65 s | 12 mm | 68.47% | 14 mm | 35.4% |  |
